Measurements from ChEMBL document CHEMBL4002581, “Versiquinazolines A-K, Fumiquinazoline-Type Alkaloids from the Gorgonian-Derived Fungus Aspergillus versicolor LZD-14-1” (J Nat Prod, 2016).

What was measured:
[1] = system: A2780; assay: Cytotoxicity against human A2780 cells by MTT assay; assay type: functional, cell-based
Method in brief: (§1)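 Tetrazolium-based colorimetric (MTT) read-out of tumour-cell viability, run on A549 and A2780 lines.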

[2] = system: A549; assay: Cytotoxicity against human A549 cells by MTT assay; assay type: functional, cell-based; method in brief: as §1
[3] = species on record: Homo sapiens; assay: Inhibition of thioredoxin reductase (unknown origin) at 50 uM measured after 5 mins by DTNB reduction assay relative to control
Method in brief: (§2)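 TrxR inhibition was screened at 50 μM as % inhibition, and IC50 values are reported in μM. Curcumin was run as positive control. The procedure follows a previously described method.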

[4] = Inhibition of thioredoxin reductase (unknown origin) measured after 5 mins by DTNB reduction assay; set-up: species or system Homo sapiens; method in brief: as §2

| inhibition [3] | IC50 [4] | SMILES | IC50 [1] | IC50 [2] |
| --- | --- | --- | --- | --- |
| 27% |  | C[C@@H]1N[C@@H]2N(C1=O)c1ccccc1[C@@]2(O)C[C@H]1C(=O)NCc2nc3ccccc3c(=O)n21 | > 50 µM | > 50 µM |
| 47% |  | O=C1N[C@H]2O[C@@]3(C[C@@H]1n1c2nc2ccccc2c1=O)c1ccccc1N1C(=O)C2(CC2)N[C@H]13 | > 50 µM | > 50 µM |
| 43% |  | CC[C@H](C)[C@H]1C(=O)N2c3ccccc3[C@@]3(O)C[C@H]4C(=O)N[C@H](c5nc6ccccc6c(=O)n54)N1[C@H]23 | > 50 µM | > 50 µM |
| 64% | 20 µM | C[C@H]1C(=O)N2c3ccccc3[C@@]34C[C@H]5C(=O)N(CN1[C@H]23)[C@@H](O4)c1nc2ccccc2c(=O)n15 | > 50 µM | > 50 µM |
| 17% |  | O=C1N[C@@H]2c3nc4ccccc4c(=O)n3[C@H]1C[C@]1(O)c3ccccc3N3C(=O)C4(CC4)N2[C@H]31 | > 50 µM | > 50 µM |
| 28% |  | O=C1NCc2nc3ccccc3c(=O)n2[C@H]1C[C@]1(O)c2ccccc2N2C(=O)C3(CC3)N[C@H]21 | > 50 µM | > 50 µM |
| 51% |  | O=C1NCc2nc3ccccc3c(=O)n2[C@H]1C[C@@]12OCN3[C@@H]1N(C(=O)C31CC1)c1ccccc12 | > 50 µM | > 50 µM |
| 55% |  | O=C1NCc2nc3c(O)cccc3c(=O)n2[C@H]1Cc1c[nH]c2ccccc12 | > 50 µM | > 50 µM |
| 38% |  | C[C@H]1C(=O)N2c3ccccc3[C@@]3(O)C[C@H]4C(=O)N[C@H](c5nc6ccccc6c(=O)n54)N1[C@H]23 | > 50 µM | > 50 µM |

Further lines, the molecule ahead of its results:

| SMILES | inhibition [3] | IC50 [4] | IC50 [1] | IC50 [2] |
| --- | --- | --- | --- | --- |
| C=CC(C)(C)[C@@]12C=C(OC)C(=O)N3[C@@H](C)C(=O)N[C@]31N(O)c1ccccc12 | 76% | 13 µM | > 50 µM | > 50 µM |
| CC[C@H](C)[C@@H]1C(=O)N2c3ccccc3[C@@]3(O)C[C@H](n4cnc5ccccc5c4=O)C(=O)N1[C@@H]23 | 62% |  | > 50 µM | > 50 µM |
| COc1cc(/C=C/C(=O)CC(=O)/C=C/c2ccc(O)c(OC)c2)ccc1O | 25% |  |  |  |
| O=C1[C@@H]2C[C@@]34O[C@@H](c5nc6ccccc6c(=O)n52)N1CN1[C@@H]3N(C(=O)C12CC2)c1ccccc14 | 83% | 12 µM | > 50 µM | > 50 µM |
| C=CC(C)(C)[C@@]12C=C(OC)C(=O)N3[C@@H](C)C(=O)N[C@]31N(OC)c1ccccc12 | 13% |  | > 50 µM | > 50 µM |
| COC(=O)[C@@H]1C[C@]2(O)c3ccccc3N3C(=O)C4(CC4)N([C@@H](OC)c4nc5ccccc5c(=O)n41)[C@H]32 | 83% | 13 µM | > 50 µM | > 50 µM |
